# Assay results as given in publication PMC9722229 (European journal of pharmacology, 2019).
# Like-named read-outs stand apart in the source and are kept apart here.
# Tests used:
# hERG channel = hERG channel (Homo sapiens, UniProt Q12809)
# GABA A = assay: NIMH PDSP receptor binding assay; settings: [3H]Muscimol, mean of 4 determinations
# κ-opioid = κ-opioid (Homo sapiens, UniProt P41145); assay: NIMH PDSP receptor binding assay
# [1] = Oral absorption and brain penetration; assay type: in vivo; settings: unpublished data
# D2 = D2 (Homo sapiens, UniProt P14416); assay: NIMH PDSP receptor binding assay
# PBR = PBR (Rattus norvegicus, UniProt P16257); assay: NIMH PDSP receptor binding assay; settings: read-out: % Inhibition of Binding at 10 μM D-578
# Chain of PBR (P16257 whole entry): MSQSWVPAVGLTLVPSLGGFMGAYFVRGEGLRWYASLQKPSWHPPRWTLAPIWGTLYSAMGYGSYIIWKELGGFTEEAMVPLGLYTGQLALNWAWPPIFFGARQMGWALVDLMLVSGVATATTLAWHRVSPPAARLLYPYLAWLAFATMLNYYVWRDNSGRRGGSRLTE
# V1A = V1A (Homo sapiens, UniProt P37288); assay: NIMH PDSP receptor binding assay; settings: read-out: % Inhibition of Binding at 10 μM D-578
# H1 = H1 (Homo sapiens, UniProt P35367); assay: NIMH PDSP receptor binding assay; settings: read-out: % Inhibition of Binding at 10 μM D-578
# Alpha2B = Alpha2B (Homo sapiens, UniProt P18089); assay: NIMH PDSP receptor binding assay; settings: read-out: % Inhibition of Binding at 10 μM D-578
# Beta2 = Beta2 (Homo sapiens, UniProt P07550); assay: NIMH PDSP receptor binding assay
# Chain of Beta2 (P07550 whole entry): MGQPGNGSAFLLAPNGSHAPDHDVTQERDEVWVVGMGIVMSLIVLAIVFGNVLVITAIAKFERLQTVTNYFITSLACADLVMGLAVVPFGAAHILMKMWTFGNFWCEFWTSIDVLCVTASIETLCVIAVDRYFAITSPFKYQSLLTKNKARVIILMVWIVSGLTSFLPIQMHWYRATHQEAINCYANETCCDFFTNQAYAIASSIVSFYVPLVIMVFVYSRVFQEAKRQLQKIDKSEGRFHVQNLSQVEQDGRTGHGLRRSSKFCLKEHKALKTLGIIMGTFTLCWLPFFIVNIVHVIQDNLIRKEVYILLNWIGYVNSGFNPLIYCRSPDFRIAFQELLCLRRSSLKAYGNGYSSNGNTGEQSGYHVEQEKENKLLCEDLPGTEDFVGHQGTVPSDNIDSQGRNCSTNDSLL
# D1 = D1 (Homo sapiens, UniProt P21728); assay: NIMH PDSP receptor binding assay; settings: read-out: % Inhibition of Binding at 10 μM D-578
# 5HT3 = 5HT3 (Homo sapiens, UniProt P46098); assay: NIMH PDSP receptor binding assay; settings: read-out: % Inhibition of Binding at 10 μM D-578
# DAT = DAT (Rattus norvegicus, UniProt P23977); assay: Inhibition of [3H]DA uptake in rat striatum synaptosomes; assay type: biochemical
# locomotor activity = assay: Locomotor activity test; assay type: in vivo, rat; settings: 25 mg/kg oral, rats, up to 120 min
# How it was run: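 Sprague-Dawley rats were acclimated for 1 h in automated activity chambers, then dosed by oral gavage with test compound (25 mg/kg) or vehicle. Distance travelled was recorded for 2 h after dosing, matching the forced-swim timing. n = 4-7 rats/group.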
# δ-opioid = δ-opioid (Homo sapiens, UniProt P41143); assay: NIMH PDSP receptor binding assay; settings: read-out: % Inhibition of Binding at 10 μM D-578
# Beta1 = Beta1 (Homo sapiens, UniProt P08588); assay: NIMH PDSP receptor binding assay; settings: read-out: % Inhibition of Binding at 10 μM D-578
# μ-Opioid = μ-Opioid (Homo sapiens, UniProt P35372); assay: NIMH PDSP receptor binding assay; settings: read-out: % Inhibition of Binding at 10 μM D-578
# SERT = SERT (Rattus norvegicus, UniProt P31652); assay: Inhibition of [3H]5-HT uptake in rat cerebral cortex synaptosomes; assay type: biochemical
# D5 = D5 (Homo sapiens, UniProt P21918); assay: NIMH PDSP receptor binding assay; settings: read-out: % Inhibition of Binding at 10 μM D-578
# mGlur5 = mGlur5 (Rattus norvegicus, UniProt P31424); assay: NIMH PDSP receptor binding assay; settings: read-out: % Inhibition of Binding at 10 μM D-578
# M4 = M4 (Homo sapiens, UniProt P08173); assay: biochemical; assay type: binding
# Chain of M4 (P08173 whole entry): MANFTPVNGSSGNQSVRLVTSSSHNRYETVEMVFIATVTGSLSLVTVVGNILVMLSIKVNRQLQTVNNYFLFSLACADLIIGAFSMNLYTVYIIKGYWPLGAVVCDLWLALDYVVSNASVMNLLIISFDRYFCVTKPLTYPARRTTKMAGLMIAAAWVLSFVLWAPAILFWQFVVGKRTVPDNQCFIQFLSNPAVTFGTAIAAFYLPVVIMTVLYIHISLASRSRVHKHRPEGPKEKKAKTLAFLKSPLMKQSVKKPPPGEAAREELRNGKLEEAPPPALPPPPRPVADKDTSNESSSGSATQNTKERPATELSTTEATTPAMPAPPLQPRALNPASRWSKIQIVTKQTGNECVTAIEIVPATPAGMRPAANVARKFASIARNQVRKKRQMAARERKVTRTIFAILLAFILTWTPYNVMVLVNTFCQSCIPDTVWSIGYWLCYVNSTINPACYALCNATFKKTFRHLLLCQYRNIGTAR
# V2 = V2 (Homo sapiens, UniProt P30518); assay: NIMH PDSP receptor binding assay; settings: read-out: % Inhibition of Binding at 10 μM D-578
# M5 = M5 (Homo sapiens, UniProt P08912); assay: biochemical; assay type: binding
# Chain of M5 (P08912 whole entry): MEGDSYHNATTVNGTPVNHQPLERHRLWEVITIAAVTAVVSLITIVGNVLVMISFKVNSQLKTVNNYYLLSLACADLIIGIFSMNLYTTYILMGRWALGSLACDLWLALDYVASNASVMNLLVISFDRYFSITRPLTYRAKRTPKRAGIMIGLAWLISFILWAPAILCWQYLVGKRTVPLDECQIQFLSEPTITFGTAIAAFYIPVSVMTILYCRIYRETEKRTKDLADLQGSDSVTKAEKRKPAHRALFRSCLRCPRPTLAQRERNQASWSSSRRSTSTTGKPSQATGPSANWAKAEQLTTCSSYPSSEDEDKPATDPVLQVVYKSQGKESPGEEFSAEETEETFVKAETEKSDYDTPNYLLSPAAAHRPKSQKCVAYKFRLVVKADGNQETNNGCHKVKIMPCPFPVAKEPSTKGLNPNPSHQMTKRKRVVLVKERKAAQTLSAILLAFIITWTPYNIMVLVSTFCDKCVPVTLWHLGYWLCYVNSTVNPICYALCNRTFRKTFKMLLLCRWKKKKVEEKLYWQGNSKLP
# D4 = D4 (Homo sapiens, UniProt P21917); assay: NIMH PDSP receptor binding assay; settings: read-out: % Inhibition of Binding at 10 μM D-578
# [2] = tested on: conditioned fear behavior; assay: Single prolonged stress; assay type: in vivo, rat; settings: SPS rats, D-578 10 mg/kg, paroxetine 5 mg/kg; for Freezing behavior during the extinction retention session (SPS-induced deficit) / Freezing behavior during the extinction session (SPS-induced deficit): i.p. 90 min prior to each session; for Shock reactivity during acquisition compared to the control group: i.p., five 1 mA shocks
# BZP Rat Brain Site = assay: NIMH PDSP receptor binding assay; settings: 3H-Flunitrazepam, mean of 4 determinations
# Alpha1A = Alpha1A (Homo sapiens, UniProt P35348); assay: NIMH PDSP receptor binding assay; settings: read-out: % Inhibition of Binding at 10 μM D-578
# Alpha1B = Alpha1B (Homo sapiens, UniProt P35368); assay: NIMH PDSP receptor binding assay; settings: read-out: % Inhibition of Binding at 10 μM D-578
# 5HT1a = 5HT1a (Homo sapiens, UniProt P08908); assay: NIMH PDSP receptor binding assay; settings: read-out: % Inhibition of Binding at 10 μM D-578
# H3 = H3 (Homo sapiens, UniProt Q9Y5N1); assay: NIMH PDSP receptor binding assay; settings: read-out: % Inhibition of Binding at 10 μM D-578
# M3 = M3 (Homo sapiens, UniProt P20309); assay: biochemical; settings: read-out: % Inhibition of Binding at 10 μM D-578
# cloned human DAT = cloned human DAT (Homo sapiens, UniProt Q01959); assay: Inhibition of [3H]DA uptake in HEK 293 cells expressing cloned human transporter; assay type: cell-based
# cloned human NET = cloned human NET (Homo sapiens, UniProt P23975); assay: cell-based; assay type: cell-based
# Alpha2C = Alpha2C (Homo sapiens, UniProt P18825); assay: NIMH PDSP receptor binding assay
# Chain of Alpha2C (P18825 whole entry): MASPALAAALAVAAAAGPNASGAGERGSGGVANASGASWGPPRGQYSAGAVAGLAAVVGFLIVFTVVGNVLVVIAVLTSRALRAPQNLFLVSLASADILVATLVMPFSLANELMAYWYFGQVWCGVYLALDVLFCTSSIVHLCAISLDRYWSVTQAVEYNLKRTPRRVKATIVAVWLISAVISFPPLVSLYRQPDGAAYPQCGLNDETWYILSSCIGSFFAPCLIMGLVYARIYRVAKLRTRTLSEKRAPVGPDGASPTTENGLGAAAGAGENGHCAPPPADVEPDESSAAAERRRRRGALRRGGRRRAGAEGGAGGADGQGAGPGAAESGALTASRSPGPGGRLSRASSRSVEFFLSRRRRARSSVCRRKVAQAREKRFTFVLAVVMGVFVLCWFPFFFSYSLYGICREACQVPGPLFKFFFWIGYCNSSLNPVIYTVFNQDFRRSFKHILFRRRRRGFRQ
# cloned human SERT = cloned human SERT (Homo sapiens, UniProt P31645); assay type: cell-based
# H4 = H4 (Homo sapiens, UniProt Q9H3N8); assay: NIMH PDSP receptor binding assay; settings: read-out: % Inhibition of Binding at 10 μM D-578
# 5HT2c = 5HT2c (Homo sapiens, UniProt P28335); assay: NIMH PDSP receptor binding assay
# Chain of 5HT2c (P28335 33-458): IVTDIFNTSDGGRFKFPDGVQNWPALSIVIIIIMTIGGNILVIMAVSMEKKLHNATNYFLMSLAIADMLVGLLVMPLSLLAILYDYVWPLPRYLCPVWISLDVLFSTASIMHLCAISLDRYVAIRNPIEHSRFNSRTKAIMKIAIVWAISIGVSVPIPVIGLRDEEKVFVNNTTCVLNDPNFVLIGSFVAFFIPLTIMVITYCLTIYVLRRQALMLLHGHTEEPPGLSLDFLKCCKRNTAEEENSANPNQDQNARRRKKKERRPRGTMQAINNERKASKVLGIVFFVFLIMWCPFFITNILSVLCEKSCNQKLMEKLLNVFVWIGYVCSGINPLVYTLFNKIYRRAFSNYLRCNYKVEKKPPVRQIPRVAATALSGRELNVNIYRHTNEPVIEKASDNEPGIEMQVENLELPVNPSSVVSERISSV
# [3] = tested on: immobility in the forced swimming test; assay: Forced swimming test in rats after oral administration; assay type: in vivo, rat; settings: for Immobility in the rat forced swimming test compared to vehicle: sub-chronic, 1 h before test, mesylate salt
# How it was run: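 Male Sprague-Dawley rats (200-225 g), naive, used once, were given a Porsolt two-session test. The pretest was a 15 min swim and the test a 5 min swim 24 h later, in a 24.5 × 35.5 cm cylinder with 22 cm water at 24-25 °C. Mesylate salt in 3% β-hydroxypropyl cyclodextrin/saline was given p.o. 15 min after pretest and 1 h before test. Blinded video scoring of immobility; one-way ANOVA.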
# Alpha1D = Alpha1D (Homo sapiens, UniProt P25100); assay: NIMH PDSP receptor binding assay; settings: read-out: % Inhibition of Binding at 10 μM D-578
# 5HT2b = 5HT2b (Homo sapiens, UniProt P41595); assay: NIMH PDSP receptor binding assay
# Chain of 5HT2b (P41595 whole entry): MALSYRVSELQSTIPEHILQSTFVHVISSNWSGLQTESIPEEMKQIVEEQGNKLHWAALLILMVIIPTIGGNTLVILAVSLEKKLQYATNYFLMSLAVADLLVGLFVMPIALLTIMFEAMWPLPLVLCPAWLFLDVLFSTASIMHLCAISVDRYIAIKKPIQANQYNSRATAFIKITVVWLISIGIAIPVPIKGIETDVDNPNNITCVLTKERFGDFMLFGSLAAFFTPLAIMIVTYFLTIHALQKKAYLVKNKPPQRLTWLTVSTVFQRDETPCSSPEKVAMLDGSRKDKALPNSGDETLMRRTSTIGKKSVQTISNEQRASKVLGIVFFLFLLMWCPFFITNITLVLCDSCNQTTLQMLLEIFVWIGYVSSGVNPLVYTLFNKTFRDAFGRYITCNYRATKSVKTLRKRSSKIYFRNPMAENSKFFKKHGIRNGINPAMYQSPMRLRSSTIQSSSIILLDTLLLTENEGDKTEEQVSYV
# H2 = H2 (Homo sapiens, UniProt P25021); assay: NIMH PDSP receptor binding assay
# Oxytocin = Oxytocin (Homo sapiens, UniProt P30559); assay: NIMH PDSP receptor binding assay
# 5HT6 = 5HT6 (Homo sapiens, UniProt P50406); assay: NIMH PDSP receptor binding assay; settings: read-out: % Inhibition of Binding at 10 μM D-578
# 5HT7 = 5HT7 (Homo sapiens, UniProt P34969); assay: NIMH PDSP receptor binding assay; settings: read-out: % Inhibition of Binding at 10 μM D-578
# 5HT1d = 5HT1d (Homo sapiens, UniProt P28221); assay: NIMH PDSP receptor binding assay
# Chain of 5HT1d (P28221 whole entry): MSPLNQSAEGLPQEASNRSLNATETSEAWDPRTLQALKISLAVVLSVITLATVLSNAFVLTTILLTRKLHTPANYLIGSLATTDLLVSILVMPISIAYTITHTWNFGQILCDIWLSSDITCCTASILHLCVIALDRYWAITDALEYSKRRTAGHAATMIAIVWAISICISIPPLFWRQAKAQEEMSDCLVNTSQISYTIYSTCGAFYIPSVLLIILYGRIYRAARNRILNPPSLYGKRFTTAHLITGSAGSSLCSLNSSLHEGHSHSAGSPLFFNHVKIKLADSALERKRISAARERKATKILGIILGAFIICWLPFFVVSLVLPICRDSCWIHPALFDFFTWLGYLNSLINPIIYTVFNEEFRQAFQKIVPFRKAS
# D3 = D3 (Homo sapiens, UniProt P35462); assay: NIMH PDSP receptor binding assay
# Chain of D3 (P35462 whole entry): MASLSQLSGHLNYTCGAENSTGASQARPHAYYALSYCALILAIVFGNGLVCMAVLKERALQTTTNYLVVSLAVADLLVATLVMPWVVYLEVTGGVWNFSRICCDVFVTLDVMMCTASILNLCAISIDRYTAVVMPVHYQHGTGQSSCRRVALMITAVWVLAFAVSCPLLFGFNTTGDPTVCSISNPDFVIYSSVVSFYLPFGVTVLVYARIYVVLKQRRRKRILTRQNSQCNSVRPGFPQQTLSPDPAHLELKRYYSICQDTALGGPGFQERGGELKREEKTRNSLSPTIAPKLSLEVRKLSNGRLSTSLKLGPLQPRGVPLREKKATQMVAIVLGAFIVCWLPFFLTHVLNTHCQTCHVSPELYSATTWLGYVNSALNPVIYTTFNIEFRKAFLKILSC
# 5HT1b = 5HT1b (Homo sapiens, UniProt P28222); assay: NIMH PDSP receptor binding assay; settings: read-out: % Inhibition of Binding at 10 μM D-578
# V1B = V1B (Homo sapiens, UniProt P47901); assay: NIMH PDSP receptor binding assay; settings: read-out: % Inhibition of Binding at 10 μM D-578
# 5HT2a = 5HT2a (Homo sapiens, UniProt P28223); assay: NIMH PDSP receptor binding assay
# Beta3 = Beta3 (Homo sapiens, UniProt P13945); assay: NIMH PDSP receptor binding assay
# 5HT5a = 5HT5a (Homo sapiens, UniProt P47898); assay: NIMH PDSP receptor binding assay; settings: read-out: % Inhibition of Binding at 10 μM D-578
# Alpha2A = Alpha2A (Homo sapiens, UniProt P08913); assay: NIMH PDSP receptor binding assay; settings: read-out: % Inhibition of Binding at 10 μM D-578
# M1 = M1 (Homo sapiens, UniProt P11229); assay: biochemical; settings: read-out: % Inhibition of Binding at 10 μM D-578
# M2 = M2 (Homo sapiens, UniProt P08172); assay: biochemical; settings: read-out: % Inhibition of Binding at 10 μM D-578
# [4] = read-out: % Inhibition of Binding at 10 μM D-578
# Chain of hERG channel (Q12809 whole entry): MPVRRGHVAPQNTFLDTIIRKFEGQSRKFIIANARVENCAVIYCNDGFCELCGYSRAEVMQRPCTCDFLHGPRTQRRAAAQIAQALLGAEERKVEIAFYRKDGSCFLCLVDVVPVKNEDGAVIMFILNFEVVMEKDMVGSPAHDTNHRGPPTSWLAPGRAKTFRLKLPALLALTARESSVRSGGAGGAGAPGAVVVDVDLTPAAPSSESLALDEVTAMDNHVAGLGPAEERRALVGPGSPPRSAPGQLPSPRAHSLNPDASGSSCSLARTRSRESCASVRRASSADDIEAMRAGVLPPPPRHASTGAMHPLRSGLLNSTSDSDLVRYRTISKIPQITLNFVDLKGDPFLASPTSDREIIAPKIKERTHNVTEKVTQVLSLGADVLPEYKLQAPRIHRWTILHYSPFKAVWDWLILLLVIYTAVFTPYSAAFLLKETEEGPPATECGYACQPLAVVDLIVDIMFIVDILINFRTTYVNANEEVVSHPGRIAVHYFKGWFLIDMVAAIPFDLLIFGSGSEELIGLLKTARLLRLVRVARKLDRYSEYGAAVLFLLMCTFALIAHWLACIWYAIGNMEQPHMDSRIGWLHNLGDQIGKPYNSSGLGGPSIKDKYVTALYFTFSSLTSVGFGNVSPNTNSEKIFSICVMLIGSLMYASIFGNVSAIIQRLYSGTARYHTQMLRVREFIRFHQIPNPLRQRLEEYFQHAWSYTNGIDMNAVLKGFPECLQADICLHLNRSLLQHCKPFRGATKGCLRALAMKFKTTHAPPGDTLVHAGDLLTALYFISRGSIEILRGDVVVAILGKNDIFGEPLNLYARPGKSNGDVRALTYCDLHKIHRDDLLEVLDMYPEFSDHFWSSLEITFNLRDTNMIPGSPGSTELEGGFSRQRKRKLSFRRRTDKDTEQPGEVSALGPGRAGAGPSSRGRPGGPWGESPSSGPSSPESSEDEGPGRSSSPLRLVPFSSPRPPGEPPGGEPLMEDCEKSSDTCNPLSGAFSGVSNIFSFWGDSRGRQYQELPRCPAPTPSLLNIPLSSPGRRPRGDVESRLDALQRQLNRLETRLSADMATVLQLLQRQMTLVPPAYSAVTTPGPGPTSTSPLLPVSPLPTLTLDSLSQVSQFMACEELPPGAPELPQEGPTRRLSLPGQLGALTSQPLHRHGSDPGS
structure (smiles),measurement,setting,value
"COc1cc(N)c(Cl)cc1C(=O)NC1CCN(CCCOc2ccc(F)cc2)CC1OC (stereo not shown) [Cisapride, reference compound]",Hill Slope,hERG channel; human,1.01 ± 0.07
"Nc1nc2ccc(CN[C@@H]3CO[C@H](C(c4ccc(F)cc4)c4ccc(F)cc4)C[C@H]3O)cc2s1 [D-578, (2S,4R,5R)-5-(((2-aminobenzo[d]thiazol-6-yl)methyl)amino)-2-(bis(4-fluorophenyl)methyl)tetrahydro-2H-pyran-4-ol]",% Inhibition of Binding at 10 μM D-578,GABA A,2.3%
same,Ki,κ-opioid,1.39 µM
same,inhibition at 10 µM,κ-opioid; [4],68.9%
same,Oral absorption and brain penetration,[1],gets absorbed orally and penetrates into the brain well
same,Ki,D2,0.773 µM
same,inhibition at 10 µM,D2; [4],62.3%
same,inhibition at 10 µM,PBR,10.6%
same,inhibition at 10 µM,V1A,44.6%
same,inhibition at 10 µM,H1,11%
same,inhibition at 10 µM,Alpha2B,6.3%
same,Ki,Beta2,> 10 µM
same,inhibition at 10 µM,Beta2; [4],59.4%
same,inhibition at 10 µM,D1,11%
same,inhibition at 10 µM,5HT3,8.5%
same,Ki,DAT,0.0162 ± 0.002 µM
same,"Locomotor activity, distance travelled vs vehicle",locomotor activity,not significantly different from vehicle
same,inhibition at 10 µM,δ-opioid,24.1%
same,Inhibition of the hERG channel (in words),hERG channel; Thallium flux assay,almost no inhibition
same,Hill Slope,"hERG channel; Tl+ flux assay, inhibition of hERG channel",1.471 ± 0.23
same,inhibition at 10 µM,Beta1,45.6%
same,inhibition at 10 µM,μ-Opioid,11.7%
same,Ki,SERT,0.0162 ± 0.0015 µM
same,inhibition at 10 µM,D5,37.4%
same,inhibition at 10 µM,mGlur5,52.8%
same,Ki,M4,> 10 µM
same,inhibition at 10 µM,M4; [4],55%
same,inhibition at 10 µM,V2,21%
same,Ki,M5,> 10 µM
same,inhibition at 10 µM,M5; [4],84.4%
same,inhibition at 10 µM,D4,20.9%
same,Freezing behavior during the extinction retention session (SPS-induced deficit),[2],froze significantly less
same,Freezing behavior during the extinction session (SPS-induced deficit),[2],froze less
same,Shock reactivity during acquisition compared to the control group,[2],no effect
same,% Inhibition of Binding at 10 μM D-578,BZP Rat Brain Site,28.8%
same,inhibition at 10 µM,Alpha1A,18.6%
same,inhibition at 10 µM,Alpha1B,38.3%
same,inhibition at 10 µM,5HT1a,19.9%
same,inhibition at 10 µM,H3,19.6%
same,inhibition at 10 µM,M3,7.5%
same,Ki,cloned human DAT,0.0296 ± 0.00695 µM
same,Ki,cloned human NET,0.0061 ± 0.00114 µM
same,Times more potent at NET compared to DAT and SERT,cloned human NET; cloned human transporters,3-4 times
same,Ki,Alpha2C,2.01 µM
same,inhibition at 10 µM,Alpha2C; [4],72%
same,Ki,cloned human SERT,0.0206 ± 0.0038 µM
same,inhibition at 10 µM,H4,2.4%
same,Ki,5HT2c,0.073 µM
same,inhibition at 10 µM,5HT2c; [4],96.3%
same,Immobility in the rat forced swimming test compared to vehicle,[3]; 10 mg/kg p.o.,significantly reduced
same,Immobility in the rat forced swimming test compared to vehicle,[3]; 15 mg/kg p.o.,significantly reduced
same,Reduction of immobility compared to control,"[3]; 25 mg/kg PO, forced swimming test in rats",greater than 90%
same,Immobility in the rat forced swimming test compared to vehicle,[3]; 25 mg/kg p.o.,marked reduction of immobility
same,inhibition at 10 µM,Alpha1D,24.7%
same,Ki,5HT2b,0.425 µM
same,inhibition at 10 µM,5HT2b; [4],80.3%
same,Ki,H2,0.042 µM
same,inhibition at 10 µM,H2; [4],94.1%
same,Ki,Oxytocin,> 10 µM
same,inhibition at 10 µM,Oxytocin; [4],53.1%
same,inhibition at 10 µM,5HT6,12.8%
same,inhibition at 10 µM,5HT7,28.9%
same,Ki,5HT1d,0.702 µM
same,inhibition at 10 µM,5HT1d; [4],72%
same,Ki,D3,2.61 µM
same,inhibition at 10 µM,D3; [4],56.4%
same,inhibition at 10 µM,5HT1b,13.6%
same,inhibition at 10 µM,V1B,7.8%
same,Ki,5HT2a,1.64 µM
same,inhibition at 10 µM,5HT2a; [4],62.5%
same,Ki,Beta3,2.7 µM
same,inhibition at 10 µM,Beta3; [4],59.8%
same,inhibition at 10 µM,5HT5a,35.2%
same,inhibition at 10 µM,Alpha2A,22.6%
same,inhibition at 10 µM,M1,97.2%
same,inhibition at 10 µM,M2,20.9%
"Fc1ccc([C@@H]2CCNC[C@H]2COc2ccc3c(c2)OCO3)cc1 [paroxetine, reference compound]",Freezing behavior during the extinction retention session (SPS-induced deficit),[2],did not reverse
same,Freezing behavior during the extinction session (SPS-induced deficit),[2],did not reverse
same,Shock reactivity during acquisition compared to the control group,[2],no effect
